Source: ChEMBL document CHEMBL4052674, “Discovery of novel quinazoline-2,4(1H,3H)-dione derivatives as potent PARP-2 selective inhibitors” (Bioorg Med Chem, 2017)

Tests used:
[1] = target: Poly [ADP-ribose] polymerase 1 (Homo sapiens, UniProt P09874); experiment: Inhibition of recombinant human PARP-1 expressed in Escherichia coli BL21 (DE3) using sheared DNA as substrate in presence of biotinylated NAD after 1 hr by ELISA
[2] = target: Poly [ADP-ribose] polymerase 2 (Homo sapiens, UniProt Q9UGN5); experiment: Inhibition of recombinant human PARP-2 expressed in Escherichia coli BL21 (DE3) using sheared DNA as substrate in presence of biotinylated NAD after 1 hr by ELISA
Chain of Poly [ADP-ribose] polymerase 2 (Q9UGN5 whole entry): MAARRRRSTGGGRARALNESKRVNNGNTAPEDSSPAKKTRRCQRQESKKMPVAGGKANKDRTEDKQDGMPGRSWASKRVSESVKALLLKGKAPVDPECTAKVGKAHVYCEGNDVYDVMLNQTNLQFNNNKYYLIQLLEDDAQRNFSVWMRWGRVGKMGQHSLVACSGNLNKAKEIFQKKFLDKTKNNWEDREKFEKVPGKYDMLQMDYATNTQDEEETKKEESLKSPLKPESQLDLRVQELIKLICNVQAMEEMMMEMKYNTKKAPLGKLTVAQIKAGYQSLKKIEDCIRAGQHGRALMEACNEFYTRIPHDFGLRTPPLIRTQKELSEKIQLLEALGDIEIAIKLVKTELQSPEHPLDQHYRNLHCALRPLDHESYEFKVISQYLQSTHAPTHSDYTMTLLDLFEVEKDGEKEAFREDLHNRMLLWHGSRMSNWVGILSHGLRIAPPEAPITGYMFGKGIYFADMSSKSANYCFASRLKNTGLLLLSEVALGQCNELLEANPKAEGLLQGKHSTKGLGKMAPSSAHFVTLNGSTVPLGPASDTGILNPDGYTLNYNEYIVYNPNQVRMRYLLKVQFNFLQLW

Homo sapiens = species: Homo sapiens; experiment: Selectivity index, ratio of IC50 for recombinant human PARP-1 expressed in Escherichia coli BL21 (DE3) to IC50 for recombinant human PARP-2 expressed in Escherichia coli BL21 (DE3)
Procedure, shortened: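 Human recombinant PARP-1 and PARP-2, expressed from plasmid and purified, were tested for inhibition of enzyme activity by ELISA and by chemical quantitation of NAD⁺. IC50 for each isoform was averaged from two or three independent experiments. The selectivity value is the ratio of the PARP-1 IC50 to the PARP-2 IC50.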

Chain of Poly [ADP-ribose] polymerase 1 (P09874 whole entry): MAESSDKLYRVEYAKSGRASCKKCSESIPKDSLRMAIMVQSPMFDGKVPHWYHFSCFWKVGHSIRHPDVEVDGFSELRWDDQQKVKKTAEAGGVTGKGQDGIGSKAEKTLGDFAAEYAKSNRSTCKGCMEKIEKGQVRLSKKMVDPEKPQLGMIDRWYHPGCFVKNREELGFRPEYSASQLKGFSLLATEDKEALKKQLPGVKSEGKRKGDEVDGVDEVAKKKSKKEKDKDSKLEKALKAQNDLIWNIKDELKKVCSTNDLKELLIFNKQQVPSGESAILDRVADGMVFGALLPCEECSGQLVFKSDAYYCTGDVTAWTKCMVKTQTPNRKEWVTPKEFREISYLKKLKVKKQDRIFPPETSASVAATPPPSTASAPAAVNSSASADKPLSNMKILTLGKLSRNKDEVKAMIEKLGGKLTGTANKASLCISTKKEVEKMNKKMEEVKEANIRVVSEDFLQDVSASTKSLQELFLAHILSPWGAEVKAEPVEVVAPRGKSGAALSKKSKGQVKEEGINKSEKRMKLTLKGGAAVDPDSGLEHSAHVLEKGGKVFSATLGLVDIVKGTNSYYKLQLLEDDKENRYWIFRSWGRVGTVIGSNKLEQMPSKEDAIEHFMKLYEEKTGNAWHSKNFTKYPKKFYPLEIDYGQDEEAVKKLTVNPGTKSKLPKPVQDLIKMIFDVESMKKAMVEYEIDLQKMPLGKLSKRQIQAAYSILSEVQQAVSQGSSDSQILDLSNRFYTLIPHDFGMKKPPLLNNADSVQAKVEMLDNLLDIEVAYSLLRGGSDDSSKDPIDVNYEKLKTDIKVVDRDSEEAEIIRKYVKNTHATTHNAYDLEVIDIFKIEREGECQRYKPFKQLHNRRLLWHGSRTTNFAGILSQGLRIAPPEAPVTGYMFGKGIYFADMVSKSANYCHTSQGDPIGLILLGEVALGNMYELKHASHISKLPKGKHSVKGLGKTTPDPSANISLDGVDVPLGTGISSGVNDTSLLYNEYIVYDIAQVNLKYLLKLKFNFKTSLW

| IC50 [1] [nM] | IC50 [2] [nM] | Ratio IC50 (Homo sapiens) | Structure (SMILES) |
| --- | --- | --- | --- |
| > 100 | > 100 | – | O=C(Nc1cc(Cn2c(=O)[nH]c(=O)c3ccccc32)ccc1Cl)[C@H]1CCNC1 |
| 62 | 5.8 | 10.7 | O=C(Nc1cc(Cn2c(=O)[nH]c(=O)c3ccccc32)cnc1F)[C@H]1CCN(Cc2ccncc2)C1 |
| 3.1 | 2.9 | 1 | O=C(Nc1cc(Cn2c(=O)[nH]c(=O)c3ccccc32)cnc1F)[C@H]1CCN(CCC(F)(F)F)C1 |
| > 100 | > 100 | – | O=C(Nc1cc(Cn2c(=O)[nH]c(=O)c3ccccc32)ccc1[N+](=O)[O-])[C@H]1CCNC1 |
| 81 | 11.9 | 6.8 | O=C(Nc1cc(Cn2c(=O)[nH]c(=O)c3ccccc32)cnc1F)[C@H]1CCN(C2CCC(F)(F)CC2)C1 |
| 6.2 | 9.1 | 0.7 | CC(C)(C)OC(=O)N1CC[C@H](C(=O)Nc2cc(Cn3c(=O)[nH]c(=O)c4ccccc43)ccc2Cl)C1 |
| > 100 | > 100 | – | CC(C)(C)OC(=O)N1CC[C@H](C(=O)Nc2cc(Cn3c(=O)[nH]c(=O)c4ccccc43)ccc2O)C1 |
| > 100 | > 100 | – | O=C(Nc1cc(Cn2c(=O)[nH]c(=O)c3ccccc32)ccc1Br)[C@H]1CCNC1 |
| 9.9 | 220 | 0.04 | O=C(Nc1cncc(Cn2c(=O)[nH]c(=O)c3ccccc32)c1)[C@H]1CCNC1 |
| 346 | 68 | 5.1 | CC(C)(C)OC(=O)N1CC[C@H](C(=O)Nc2cc(Cn3c(=O)[nH]c(=O)c4ccccc43)ccc2Br)C1 |
| 5.7 | 3.6 | 1.6 | O=C(Nc1cc(Cn2c(=O)[nH]c(=O)c3ccccc32)cnc1F)[C@H]1CCN(CC2CC2)C1 |
| > 100 | > 100 | – | CC(C)(C)OC(=O)N1CC[C@H](C(=O)Nc2cc(Cn3c(=O)[nH]c(=O)c4ccccc43)ccc2N)C1 |
| 39.8 | 8.6 | 4.6 | CC(C)(C)OC(=O)N1CC[C@H](C(=O)Nc2cc(Cn3c(=O)[nH]c(=O)c4ccccc43)cnc2F)C1 |
| 92.6 | 4.1 | 22.8 | O=C(Nc1cc(Cn2c(=O)[nH]c(=O)c3ccccc32)cnc1F)[C@H]1CCN(c2ccccc2)C1 |
| 467 | 11.5 | 40.6 | O=C(Nc1cc(Cn2c(=O)[nH]c(=O)c3ccccc32)cnc1F)[C@H]1CCN(CC(F)(F)F)C1 |
| 13.3 | 5.4 | 2.5 | O=C(Nc1cc(Cn2c(=O)[nH]c(=O)c3ccccc32)cnc1F)[C@H]1CCN(Cc2ccccc2)C1 |
| > 100 | > 100 | – | CC(C)(C)OC(=O)N1CC[C@H](C(=O)Nc2cc(Cn3c(=O)[nH]c(=O)c4ccccc43)ccc2[N+](=O)[O-])C1 |
| > 100 | > 100 | – | CC(C)(C)OC(=O)N1CC[C@H](C(=O)Nc2cncc(Cn3c(=O)[nH]c(=O)c4ccccc43)c2)C1 |
| 232 | 12.2 | 19 | CC(C)(C)OC(=O)N1CC[C@H](C(=O)Nc2cc(Cn3c(=O)[nH]c(=O)c4ccccc43)cnc2Cl)C1 |
| 1.4 | 1 | 1.8 | O=C(Nc1cc(Cn2c(=O)[nH]c(=O)c3ccccc32)cnc1F)[C@H]1CCN(CCC2CC2)C1 |
| > 100 | > 100 | – | CC(C)(C)OC(=O)N1CC[C@H](C(=O)Nc2cc(Cn3c(=O)[nH]c(=O)c4ccccc43)cnc2Br)C1 |
| 54 | 4.5 | 12 | O=C(Nc1cc(Cn2c(=O)[nH]c(=O)c3ccccc32)cnc1F)[C@H]1CCN(C(=O)C2CC2)C1 |

| Structure (SMILES) | IC50 [1] [nM] | IC50 [2] [nM] | Ratio IC50 (Homo sapiens) |
| --- | --- | --- | --- |
| O=C(Nc1cc(Cn2c(=O)[nH]c(=O)c3ccccc32)cnc1Br)[C@H]1CCNC1 | > 100 | > 100 | – |
| O=C(Nc1cc(Cn2c(=O)[nH]c(=O)c3ccccc32)cnc1F)[C@H]1CCNC1 | 13.7 | 80 | 0.18 |
| O=C(Nc1cc(Cn2c(=O)[nH]c(=O)c3ccccc32)cnc1Cl)[C@H]1CCNC1 | 174 | 40 | 4.4 |
